Laboratory results as given in ChEMBL document CHEMBL1177730, “Bivalent diketopiperazine-based tropomysin receptor kinase C (TrkC) antagonists” (J Med Chem, 2010).
Calls of active or inactive are those of the source. The rule behind the calls is not given here.

How the values were obtained:
[1] = target: Insulin-like growth factor 1 receptor (Homo sapiens) (UniProt P08069); test: Antagonist activity at human IGF1R expressed in mouse NIH/3T3 cells assessed as decrease in IGF-induced tyrosin phosphorylation at 20 uM after 20 mins by Western blotting; type: functional, cell-based; details: NIH3T3
[2] = target: NT-3 growth factor receptor (Homo sapiens) (UniProt Q16288); test: Antagonist activity at human TrkC expressed in mouse NIH/3T3 cells assessed as inhibition of NT3-induced cytoprotection at 20 uM by MTT assay relative to NT3; type: functional, cell-based; details: NIH3T3
How it was run: (§1)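 Survival of NIH-3T3 cells expressing TrkA, TrkC or IGF-1R was measured by MTT in serum-free medium. Medium held the matching growth factor (NGF for TrkA, NT-3 for TrkC, IGF-1 for IGF-1R) at optimal 10 nM or sub-optimal 0.2 nM, ± compound at 20 μM. Survival was expressed relative to optimal growth factor-mediated survival (100%); average ± sd.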

[3] = target: High affinity nerve growth factor receptor (Homo sapiens) (UniProt P04629); test: Binding affinity to human TrkA expressed in mouse NIH/3T3 cells by FACS analysis; type: cell-based; details: NIH3T3
How it was run: (§2)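 Stably transfected NIH-3T3 cells expressing the indicated receptor were incubated at 4 °C with biotin-tagged ligand (50 μM), then with fluorescein-avidin. After washing, cells were analysed by flow cytometry. Background mean channel fluorescence of NIH-IGF-1R cells was subtracted to give specific binding. Mean ± SEM, n = 3 independent experiments.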

[4] = target: Insulin-like growth factor 1 receptor (Homo sapiens) (UniProt P08069); test: Binding affinity to human IGF1R expressed in mouse NIH/3T3 cells by FACS analysis; type: cell-based; details: NIH3T3
[5] = target: NT-3 growth factor receptor (Homo sapiens) (UniProt Q16288); test: Antagonist activity at human TrkC expressed in mouse NIH/3T3 cells assessed as decrease in NT3-induced TrkC-pTyr level at 20 uM after 20 mins by Western blotting; type: functional, cell-based; set-up: scale not given: the % may be the effect or the level left; details: NIH3T3
How it was run: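 NIH3T3-TrkC cells were exposed to NT-3 (2 nM) ± compound (20 μM) for 20 min. Detergent lysates were Western blotted with anti-pTyr mAb 4G10 and anti-phospho-MAPK, then re-blotted for actin to normalise loading. Bands were quantified by densitometry.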

[6] = target: NT-3 growth factor receptor (Homo sapiens) (UniProt Q16288); test: Binding affinity at human TrkC expressed in mouse NIH/3T3 cells by FACS analysis; type: cell-based; details: NIH3T3; how it was run: as §2
[7] = target: Insulin-like growth factor 1 receptor (Homo sapiens) (UniProt P08069); test: Antagonist activity at human IGF1R expressed in mouse NIH/3T3 cells assessed as inhibition of IGF-induced cytoprotection at 20 uM by MTT assay relative to IGF; type: functional, cell-based; details: NIH3T3; how it was run: as §1
NIH3T3 = test: Cytotoxicity against mouse NIH/3T3 cells by MTT assay; type: cell-based
[8] = target: High affinity nerve growth factor receptor (Homo sapiens) (UniProt P04629); test: Antagonist activity at human TrkA expressed in mouse NIH/3T3 cells assessed as decrease in NGF-induced tyrosin phosphorylation at 20 uM after 20 mins by Western blotting; type: functional, cell-based; details: NIH3T3
[9] = target: Tumor necrosis factor receptor superfamily member 16 (p75NTR, NGFR) (Homo sapiens) (UniProt P08138); test: Binding affinity to human p75 expressed in mouse NIH/3T3 cells by FACS analysis; details: NIH3T3
[10] = target: High affinity nerve growth factor receptor (Homo sapiens) (UniProt P04629); test: Antagonist activity at human TrkA expressed in mouse NIH/3T3 assessed as inhibition of NGF-induced cytoprotection at 20 uM by MTT assay relative to NGF; type: functional, cell-based; details: NIH3T3; how it was run: as §1

Chain of High affinity nerve growth factor receptor (Homo sapiens) (P04629 33-796 limits assumed): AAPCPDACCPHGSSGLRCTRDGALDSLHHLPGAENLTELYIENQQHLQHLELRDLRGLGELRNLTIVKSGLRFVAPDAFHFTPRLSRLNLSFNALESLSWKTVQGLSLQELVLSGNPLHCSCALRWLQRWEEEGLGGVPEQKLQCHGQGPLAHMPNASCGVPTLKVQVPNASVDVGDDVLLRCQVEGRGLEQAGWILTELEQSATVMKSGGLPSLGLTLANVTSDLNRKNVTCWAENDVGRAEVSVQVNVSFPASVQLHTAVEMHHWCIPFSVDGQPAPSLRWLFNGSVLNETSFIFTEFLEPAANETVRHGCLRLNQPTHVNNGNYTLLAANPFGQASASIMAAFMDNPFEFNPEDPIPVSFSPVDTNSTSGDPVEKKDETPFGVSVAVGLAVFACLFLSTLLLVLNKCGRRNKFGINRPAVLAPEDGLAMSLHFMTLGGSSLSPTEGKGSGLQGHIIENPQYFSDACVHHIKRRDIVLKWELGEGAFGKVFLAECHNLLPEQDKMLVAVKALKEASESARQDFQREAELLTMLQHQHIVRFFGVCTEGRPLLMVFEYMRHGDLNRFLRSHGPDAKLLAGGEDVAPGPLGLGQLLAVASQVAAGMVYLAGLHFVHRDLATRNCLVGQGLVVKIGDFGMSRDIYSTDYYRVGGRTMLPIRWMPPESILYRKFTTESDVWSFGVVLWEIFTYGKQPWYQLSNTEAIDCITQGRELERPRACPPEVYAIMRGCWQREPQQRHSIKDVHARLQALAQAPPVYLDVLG
Chain of Insulin-like growth factor 1 receptor (Homo sapiens) (P08069 31-736 limits assumed): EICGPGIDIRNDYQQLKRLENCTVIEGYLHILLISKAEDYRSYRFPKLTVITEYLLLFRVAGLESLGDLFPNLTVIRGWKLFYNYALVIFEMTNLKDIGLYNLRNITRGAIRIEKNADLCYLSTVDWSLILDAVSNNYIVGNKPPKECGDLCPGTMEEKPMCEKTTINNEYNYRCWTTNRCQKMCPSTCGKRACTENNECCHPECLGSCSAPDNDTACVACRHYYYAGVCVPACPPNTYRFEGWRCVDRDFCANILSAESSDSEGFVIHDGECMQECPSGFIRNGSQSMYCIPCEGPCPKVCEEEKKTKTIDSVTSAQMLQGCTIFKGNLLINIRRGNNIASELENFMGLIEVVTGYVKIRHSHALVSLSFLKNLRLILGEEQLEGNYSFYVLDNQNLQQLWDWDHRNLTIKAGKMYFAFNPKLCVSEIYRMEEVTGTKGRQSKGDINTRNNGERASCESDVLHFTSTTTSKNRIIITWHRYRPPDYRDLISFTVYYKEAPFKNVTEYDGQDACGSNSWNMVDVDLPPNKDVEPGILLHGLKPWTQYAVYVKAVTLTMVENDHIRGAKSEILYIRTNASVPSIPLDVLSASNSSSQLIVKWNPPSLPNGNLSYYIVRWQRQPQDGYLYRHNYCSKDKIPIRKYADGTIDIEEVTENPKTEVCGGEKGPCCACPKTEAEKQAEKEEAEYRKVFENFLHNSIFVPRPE
Chain of Insulin-like growth factor 1 receptor (Homo sapiens) (P08069 741-1367 limits assumed): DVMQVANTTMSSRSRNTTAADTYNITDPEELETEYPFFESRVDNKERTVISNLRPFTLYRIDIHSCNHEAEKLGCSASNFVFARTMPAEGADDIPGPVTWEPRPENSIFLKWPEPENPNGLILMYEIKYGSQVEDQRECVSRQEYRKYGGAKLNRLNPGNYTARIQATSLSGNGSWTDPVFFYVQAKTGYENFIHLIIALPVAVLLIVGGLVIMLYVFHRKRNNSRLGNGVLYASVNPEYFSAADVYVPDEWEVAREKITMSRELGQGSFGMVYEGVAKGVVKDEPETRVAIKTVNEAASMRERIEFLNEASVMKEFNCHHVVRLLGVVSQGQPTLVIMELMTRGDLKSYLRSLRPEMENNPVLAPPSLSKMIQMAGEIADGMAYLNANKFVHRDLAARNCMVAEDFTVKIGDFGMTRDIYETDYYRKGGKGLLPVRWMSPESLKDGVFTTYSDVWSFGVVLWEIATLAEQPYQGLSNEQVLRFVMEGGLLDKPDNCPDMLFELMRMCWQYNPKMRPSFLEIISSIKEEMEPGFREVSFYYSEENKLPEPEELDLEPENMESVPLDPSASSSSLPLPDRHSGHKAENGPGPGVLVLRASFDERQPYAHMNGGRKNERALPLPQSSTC
Chain of NT-3 growth factor receptor (Homo sapiens) (Q16288 32-839 limits assumed): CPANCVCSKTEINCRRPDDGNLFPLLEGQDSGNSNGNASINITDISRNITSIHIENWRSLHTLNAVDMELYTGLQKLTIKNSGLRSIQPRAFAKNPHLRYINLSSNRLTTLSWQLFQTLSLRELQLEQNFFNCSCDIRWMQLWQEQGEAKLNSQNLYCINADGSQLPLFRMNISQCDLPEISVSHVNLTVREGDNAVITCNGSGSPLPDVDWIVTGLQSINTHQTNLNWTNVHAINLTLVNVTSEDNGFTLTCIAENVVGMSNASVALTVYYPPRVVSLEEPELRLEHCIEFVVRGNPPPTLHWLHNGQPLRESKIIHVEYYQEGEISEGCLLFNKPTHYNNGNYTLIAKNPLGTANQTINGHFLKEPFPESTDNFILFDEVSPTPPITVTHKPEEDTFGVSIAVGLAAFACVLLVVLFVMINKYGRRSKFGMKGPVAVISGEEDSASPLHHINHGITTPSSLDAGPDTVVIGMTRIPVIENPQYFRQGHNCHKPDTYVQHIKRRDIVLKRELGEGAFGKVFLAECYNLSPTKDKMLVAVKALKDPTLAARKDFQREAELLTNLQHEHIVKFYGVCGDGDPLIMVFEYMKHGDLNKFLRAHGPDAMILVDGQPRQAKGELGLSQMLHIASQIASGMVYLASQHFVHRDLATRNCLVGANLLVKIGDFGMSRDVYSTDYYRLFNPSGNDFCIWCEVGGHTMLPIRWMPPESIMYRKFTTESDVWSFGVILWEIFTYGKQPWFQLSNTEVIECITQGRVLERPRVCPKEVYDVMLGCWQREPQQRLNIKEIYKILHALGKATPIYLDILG
Chain of Tumor necrosis factor receptor superfamily member 16 (p75NTR, NGFR) (Homo sapiens) (P08138 whole entry, looked up): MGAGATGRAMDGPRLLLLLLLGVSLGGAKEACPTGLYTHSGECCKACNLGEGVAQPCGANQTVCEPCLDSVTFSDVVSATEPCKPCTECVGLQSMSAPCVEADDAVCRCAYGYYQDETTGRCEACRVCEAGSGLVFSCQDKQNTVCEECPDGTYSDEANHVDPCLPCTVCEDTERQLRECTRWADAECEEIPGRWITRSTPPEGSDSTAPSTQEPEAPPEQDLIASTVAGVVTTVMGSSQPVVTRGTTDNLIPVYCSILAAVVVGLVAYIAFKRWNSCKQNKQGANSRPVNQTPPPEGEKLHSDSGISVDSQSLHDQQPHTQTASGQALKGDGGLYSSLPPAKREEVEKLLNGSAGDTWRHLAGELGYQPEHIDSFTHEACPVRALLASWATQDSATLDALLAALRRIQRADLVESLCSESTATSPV

Activity [1]: inactive
inhibition [2]: 30%
Activity [3]: inactive
Activity [4]: inactive
Activity [5]: 40%
Activity [6]: Active
inhibition [7]: inactive
Activity [8]: inactive
inhibition [10]: inactive
Compound: CN1C(=O)CN([C@@H](CCCCN)C(=O)NCCCCCCCCCCC(=O)N2CCN(c3nc(NCCCC[C@@H]4SC[C@@H]5NC(=O)N[C@@H]54)nc(N4CCN(C(=O)[C@H](CCCCN)N5CC(=O)N(C)[C@@H](CCC(=O)O)C5=O)CC4)n3)CC2)C(=O)[C@@H]1CCC(=O)O
Activity (NIH3T3): Non-toxic
Activity [9]: inactive
